# Experimental data from the array DNA melting data of Ke et al. (doi:10.1101/2024.01.08.574731).
# How the values were obtained:
# [1] = folding enthalpy; higher = less favourable; fluorescence melt of hairpins on a sequencing array, two-state fit; conditions: sodium 0.088 M
# Outline: (§1)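 With Cy3 and quencher oligos annealed, library hairpins on a sequenced MiSeq flow cell were imaged for Cy3 fluorescence in 50 mM Na-HEPES pH 8.0, 25 mM NaCl, in 2.5 °C steps up to 60 °C. Melting temperature and folding enthalpy were derived from bootstrapped two-state fits of signals normalised to pre-quench Cy3 and to control constructs. Four replicates were combined by inverse variance, with fitted temperatures raised by 9.35 °C to match UV melts.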
# [2] = melting temperature; fluorescence melt of hairpins on a sequencing array, two-state fit, raised by 9.35 °C to match UV melts; conditions: sodium 0.088 M
# Outline: as §1
Sequence,folding enthalpy [1],Tm [2]
GACTGTGGAAACGCAGTC (((((.(....).))))),-31.7 kcal/mol,51.9 °C
GACTTCCGAAAGGAGGTC (((.(((....))).))),-36.6 kcal/mol,54.8 °C
GACTTGCCGAAAGGCGTC (((..(((....)))))),-11.6 kcal/mol,36.4 °C
GACTTGGGAAACCAAATC ((.((((....)))).)),-14 kcal/mol,28 °C
GACTTTGGAAACGAAGTC (((((.(....).))))),-29.4 kcal/mol,44.6 °C
GAGAAACGAAAGTTCCTC (((.(((....))).))),-27 kcal/mol,36.5 °C
GAGAACGAAAGTTCGCTC ((((((....)))..))),-19.8 kcal/mol,53.6 °C
GAGAACGAAAGTTTCTC ((((((....))).))),-25.1 kcal/mol,43.5 °C
GAGAACGAAAGTTTGCTC ((((((....)))..))),-16.8 kcal/mol,28.6 °C
GAGAACGGAAACGTCCTC (((.(((....))).))),-24.5 kcal/mol,40.2 °C
GAGAACGGAAACGTTCCC (.(((((....))))).),-11.9 kcal/mol,40 °C
GAGAAGGGAAACCTCCTC (((.(((....))).))),-17.7 kcal/mol,28.8 °C
GAGAATGGAAACATTCCC (.(((((....))))).),-19.6 kcal/mol,31.2 °C
GAGACAACGAAAGTTCTC (((..(((....)))))),-20.4 kcal/mol,28.3 °C
GAGACACGAAAGTGCCTC (((.(((....))).))),-33.4 kcal/mol,51.3 °C
GAGACAGCGAAAGCTCTC (((..(((....)))))),-9.49 kcal/mol,45.5 °C
GAGACCCGAAAGGGACTC (((.(((....))).))),-32.4 kcal/mol,57.6 °C
GAGACCGAAAGGTCCTC ((((((....))).))),-10.4 kcal/mol,53.6 °C
GAGACCGAAAGGTGACTC ((((((....)))..))),-13.8 kcal/mol,35.6 °C
GAGACCGGAAACGGCCTC (((.(((....))).))),-28.1 kcal/mol,50.8 °C
GAGACCGGAAACGGTCCC (.(((((....))))).),-10.2 kcal/mol,46.9 °C
GAGACCGGAAACGGTTTC ((.((((....)))).)),-22.5 kcal/mol,49.5 °C
GAGACGGGAAACCGCCTC (((.(((....))).))),-33.7 kcal/mol,49.1 °C

Sequence,folding enthalpy [1],Tm [2]
GAGAGAGGAAACCCTCTC (((((.(....).))))),-20.2 kcal/mol,42.5 °C
GAGAGAGGAAACTCTCCC (.(((((....))))).),-17 kcal/mol,37 °C
GAGAGCGAAAGCTAACTC ((((((....)))..))),-12.7 kcal/mol,33 °C
GAGAGCGAAAGCTCACTC ((((((....)))..))),-12 kcal/mol,55.5 °C
GAGAGCGAAAGCTCGCTC ((((((....)))..))),-13 kcal/mol,66.9 °C
GAGAGCGAAAGCTGACTC ((((((....)))..))),-13.3 kcal/mol,32.3 °C
GAGAGCGAAAGCTGCCTC ((((((....)))..))),-11.1 kcal/mol,27.4 °C
GAGAGCGAAAGCTGGCTC ((((((....)))..))),-13.5 kcal/mol,37.2 °C
GAGAGCGAAAGCTTCTC ((((((....))).))),-21.9 kcal/mol,48 °C
GAGAGCGCGAAAGCGCTC (((..(((....)))))),-6.4 kcal/mol,63.2 °C
GAGAGGCCGAAAGGCCTC (((..(((....)))))),-7.49 kcal/mol,65.9 °C
GAGAGGCGAAAGCCCCTC (((.(((....))).))),-17.3 kcal/mol,51.7 °C
GAGAGGGAAACCTCTC ((((((....)))))),-36.2 kcal/mol,55.3 °C
GAGAGTACGAAAGTACTC (((..(((....)))))),-11.7 kcal/mol,55.2 °C
GAGAGTGGAAACACTCCC (.(((((....))))).),-13.7 kcal/mol,38.1 °C
GAGATAGAAATATCTC ((((((....)))))),-26.9 kcal/mol,39 °C
GAGATAGCGAAAGCTCTC (((..(((....)))))),-15.9 kcal/mol,40 °C
GAGATAGGAAACTATCCC (.(((((....))))).),-16.4 kcal/mol,30.1 °C
GAGATCCCGAAAGGGCTC (((..(((....)))))),-12 kcal/mol,34.9 °C
GAGATCCGAAAGGAGCTC (((.(((....))).))),-44.9 kcal/mol,60.8 °C
GAGATCGGAAACGATCTC (((((((....))))))),-43 kcal/mol,66.8 °C
GAGATGCGAAAGCAGCTC (((.(((....))).))),-34.6 kcal/mol,69.1 °C
GAGATGGCGAAAGCCCTC (((..(((....)))))),-10.3 kcal/mol,32.8 °C

Sequence,folding enthalpy [1],Tm [2]
GAGATTGGAAACGATCTC (((((.(....).))))),-36.1 kcal/mol,44.2 °C
GAGCAACGAAAGTTCCTC (((.(((....))).))),-13.6 kcal/mol,32.3 °C
GAGCAACGAAAGTTTCTC (((.(((....))).))),-26.3 kcal/mol,37 °C
GAGCACACGAAAGTGCTC (((..(((....)))))),-33.4 kcal/mol,57.8 °C
GAGCACCGAAAGGTCCTC (((.(((....))).))),-22.2 kcal/mol,40.8 °C
GAGCACCGAAAGGTCTC (((.(((....)))))),-24.1 kcal/mol,47.6 °C
GAGCACGAAAGTGAGCTC ((((((....)))..))),-25.4 kcal/mol,49.6 °C
GAGCACGAAAGTGTACTC ((((((....)))..))),-15.4 kcal/mol,37.5 °C
GAGCACGAAAGTGTGCTC ((((((....)))..))),-31.2 kcal/mol,58.6 °C
GAGCACGGAAACGTACTC (((.(((....))).))),-32.9 kcal/mol,45.4 °C
GAGCAGCGAAAGCTCCTC (((.(((....))).))),-15.2 kcal/mol,37.5 °C
GAGCAGCGAAAGCTCTC (((.(((....)))))),-17.6 kcal/mol,47.4 °C
GAGCATGAAAATGCTC ((((((....)))))),-33 kcal/mol,63.2 °C
GAGCATGCGAAAGCACTC (((..(((....)))))),-8.93 kcal/mol,27 °C
GAGCCACCGAAAGGTCTC (((..(((....)))))),-12.2 kcal/mol,29.7 °C
GAGCCAGGAAACTGACTC (((.(((....))).))),-36.8 kcal/mol,44 °C
GAGCCCGAAAGGGCCTC ((((((....))).))),-8.72 kcal/mol,58.9 °C
GAGCCCGAAAGGGTTCTC ((((((....)))..))),-19.9 kcal/mol,66.9 °C
GAGCCCGGAAACAGGCCC (.(((.(....).))).),-8.46 kcal/mol,27.1 °C
GAGCCCGGAAACGGACTC (((.(((....))).))),-33.1 kcal/mol,52.4 °C
GAGCCGCCGAAAGGCCTC (((..(((....)))))),-8.95 kcal/mol,33.1 °C
GAGCCGCGAAAGCGCCTC (((.(((....))).))),-16 kcal/mol,46.4 °C
GAGCCGCGAAAGCGCTC (((.(((....)))))),-16.7 kcal/mol,58.9 °C

Sequence,folding enthalpy [1],Tm [2]
GAGCCGCGAAAGCGTCTC (((.(((....))).))),-22.4 kcal/mol,54.3 °C
GAGCCGGGAAACCAGCTC ((((.((....)).)))),-37.8 kcal/mol,48 °C
GAGCCTGGAAACAAGCTC ((((.((....)).)))),-29.8 kcal/mol,38.6 °C
GAGCCTGGAAACAGGCCC (.(((((....))))).),-10.9 kcal/mol,47.8 °C
GAGCGACGAAAGTCTCTC (((.(((....))).))),-29.5 kcal/mol,46 °C
GAGCGAGGAAACCCGCTC (((((.(....).))))),-32.5 kcal/mol,54.7 °C
GAGCGCCCGAAAGGGCTC (((..(((....)))))),-6.69 kcal/mol,29.4 °C
GAGCGCCGAAAGGCACTC (((.(((....))).))),-20.2 kcal/mol,56.4 °C
GAGCGCCGAAAGGCCTC (((.(((....)))))),-14.6 kcal/mol,59.8 °C
GAGCGCGAAAGCGAGCTC ((((((....)))..))),-20.9 kcal/mol,58.3 °C
GAGCGCGAAAGCGGACTC ((((((....)))..))),-13.7 kcal/mol,52.3 °C
GAGCGCGAAAGCGGCTC ((((((....))).))),-20.6 kcal/mol,67.8 °C
GAGCGCGAAAGCGTCCTC ((((((....)))..))),-10 kcal/mol,42.2 °C
GAGCGCGAAAGCGTTCTC ((((((....)))..))),-18.1 kcal/mol,66.8 °C
GAGCGCGGAAACGCACTC (((.(((....))).))),-24.2 kcal/mol,59 °C
GAGCGCGGAAACGTGCTC ((((.((....)).)))),-32.3 kcal/mol,65.6 °C
GAGCGGCGAAAGCCTCTC (((.(((....))).))),-20.5 kcal/mol,51.7 °C
GAGCGGGGAAACTCGCTC (((((.(....).))))),-38.3 kcal/mol,60.4 °C
GAGCTACGAAAGTAACTC (((.(((....))).))),-25.5 kcal/mol,42.3 °C
GAGCTAGGAAACCAGCTC (((((.(....).))))),-39.1 kcal/mol,46.3 °C
GAGCTCCCGAAAGGGCTC (((..(((....)))))),-17.7 kcal/mol,44.4 °C
GAGCTGCGAAAGCACCTC (((.(((....))).))),-17 kcal/mol,39.7 °C
